Measurements taken from ChEMBL document CHEMBL3734708, “Synthesis, cytotoxicity and antiviral evaluation of new series of imidazo[4,5-g]quinoline and pyrido[2,3-g]quinoxalinone derivatives” (Eur J Med Chem, 2015).

Key:
[1] = tested on: Human poliovirus 1 strain Sabin; test: Antiviral activity against Human poliovirus 1 strain Sabin 1 virus infected in african green monkey Vero-76 cells after 2 days by plaque reduction assay; format: functional, organism-based; conditions: Enterovirus C, 1, Vero 76, 48 h
[2] = Cytotoxicity against MDBK cells assessed as reduction in cell viability after 72 hrs by MTT assay; format: cell-based, Bos taurus; conditions: cattle
How it was run: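 MDBK cells seeded at 6 × 10^5 cells/mL in MEM-E with L-glutamine, 1 mM sodium pyruvate, kanamycin and 10% horse serum. Mock-infected cultures held with serial compound dilutions at 37 °C, 5% CO2. MTT viability read after 72 h. 50% cytotoxic concentration from linear regression as % of untreated controls. Three independent determinations.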

[3] = tested on: Vaccinia virus; test: Antiviral activity against VV Elstree ATCC VR-1549 infected in african green monkey Vero-76 cells after 3 days by plaque reduction assay; format: functional, organism-based; conditions: Orthopoxvirus vaccinia, Elstree ATCC VR-1549, Vero 76, 72 h
[4] = Cytotoxicity against BHK21 cells assessed as reduction in cell viability after 72 hrs by MTT assay; format: cell-based, Mesocricetus auratus, BHK-21; conditions: hamster
How it was run: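 BHK cells seeded at 1 × 10^6 cells/mL in MEM-E with L-glutamine, 1 mM sodium pyruvate, kanamycin and 10% FBS. Mock-infected cells exposed to serial dilutions of compound at 37 °C, 5% CO2, run in parallel with the antiviral assays. Viability by MTT at 72 h. CC50 by linear regression vs untreated controls. Mean of three independent determinations.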

[5] = Cytotoxicity against african green monkey Vero 76 cells assessed as reduction in cell viability after 48 to 96 hrs by MTT assay; format: cell-based; conditions: chlorocebus sabaeus
How it was run: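 Vero-76 cells plated at 4 × 10^5 cells/mL in D-MEM with L-glutamine, kanamycin and 10% FBS. Incubated with serial dilutions of test compounds at 37 °C, 5% CO2 for 48-96 h. Viability by MTT. CC50 by linear regression relative to untreated cells. Mean of three independent runs.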

[6] = tested on: Respiratory syncytial virus; test: Antiviral activity against RSVA2 ATCC VR-1540 infected in african green monkey Vero-76 cells after 5 days by plaque reduction assay; format: functional, organism-based; conditions: human respiratory syncytial virus, A2 ATCC VR-1540, Vero 76, 120 h
[7] = tested on: Human immunodeficiency virus 1; test: Antiviral activity against HIV-1 3B infected in human MT4 cells assessed as protection against virus-induced cytopathic effect after 4 days by MTT assay; format: functional, organism-based; conditions: Human immunodeficiency virus 1, 3B, MT4, 96 h
How it was run: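 MT-4 cells (1 × 10^4/well in RPMI) with or without serial compound dilutions, infected with HIV-1 at 100 CCID50 (m.o.i. 0.01). After 4 days at 37 °C, protection from cytopathogenicity read by MTT. EC50 by linear regression versus untreated controls; mean of three independent determinations.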

[8] = tested on: Mammalian orthoreovirus 1; test: Antiviral activity against Reovirus 1 ATCC VR- 214 infected in BHK21 cells assessed as protection against virus-induced cytopathic effect after 3 or 4 days by MTT assay; format: functional, cell-based; conditions: Mammalian orthoreovirus 1, ATCC VR- 214, BHK-21
How it was run: (§1)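 BHK-21 (YFV, Reo-1) or MDBK (BVDV) cells seeded at 5 × 10^4 or 3 × 10^4 cells/well and grown overnight to confluence. Monolayers infected at m.o.i. 0.01 in maintenance medium (MEM-Earle, 0.5% inactivated FBS). Serial compound dilutions added 2 h after infection; 37 °C for 3-4 days. Viability read by MTT. EC50 by linear regression versus untreated controls; mean of three determinations.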

[9] = tested on: Human alphaherpesvirus 1; test: Antiviral activity against HSV-1 KOS ATCC VR- 1493 infected in african green monkey Vero-76 cells after 3 days by plaque reduction assay; format: functional, organism-based; conditions: Human alphaherpesvirus 1, KOS ATCC VR1493, Vero 76, 72 h
[10] = tested on: Yellow fever virus; test: Antiviral activity against YFV 17-D vaccine (Stamaril Pasteur J07B01) infected in BHK21 cells assessed as protection against virus-induced cytopathic effect after 3 or 4 days by MTT assay; format: functional, organism-based; conditions: BHK-21; how it was run: as §1
[11] = tested on: Vesicular stomatitis virus; test: Antiviral activity against VSV Indiana ATCC VR-158 infected in african green monkey Vero-76 cells after 2 days by plaque reduction assay; format: functional, organism-based; conditions: Indiana ATCC VR-158, Vero 76, 48 h
[12] = tested on: Bovine viral diarrhea virus 1; test: Antiviral activity against BVDV NADL ATCC VR-534 infected in MDBK cells assessed as protection against virus-induced cytopathic effect after 3 or 4 days by MTT assay; format: functional, organism-based; conditions: Bovine viral diarrhea virus isolates and strains, NADL ATCC VR-534, MDBK; how it was run: as §1
[13] = Cytotoxicity against human MT4 cells assessed as reduction in cell proliferation after 96 hrs by MTT assay; format: cell-based
How it was run: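 MT-4 cells in exponential growth seeded at 1 × 10^5 cells/mL in RPMI-1640 with 10% FBS and penicillin/streptomycin. Cultured with serial compound dilutions at 37 °C, 5% CO2. MTT viability after 96 h. CC50 by linear regression against untreated controls. Mean of three independent determinations.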

[14] = tested on: Coxsackievirus B5; test: Antiviral activity against CVB-5 virus Faulkner ATCC VR-185 infected in african green monkey Vero-76 cells after 3 days by plaque reduction assay; format: functional, organism-based; conditions: Enterovirus B, Faulkner ATCC VR-185, Vero 76, 72 h

Compound | EC50 [1] | CC50 at 72 h [2] | EC50 [3] | CC50 at 72 h [4] | CC50 [5] | EC50 [6] | EC50 [7] | EC50 [8] | EC50 [9] | EC50 [10] | EC50 [11] | EC50 [12] | CC50 at 96 h [13] | EC50 [14]
Cn1c(=O)c(-c2ccccc2)nc2c(Cl)c3ncccc3cc21 | 38 µM | > 100 µM | > 100 µM | > 100 µM | > 100 µM | > 100 µM | > 100 µM | > 100 µM | > 100 µM | > 100 µM | > 100 µM | 16 µM | > 100 µM | 17 µM
O=c1c(-c2ccccc2)nc2c(Cl)c3ncccc3cc2n1Cc1ccccc1 | > 90 µM | > 100 µM | > 90 µM | > 100 µM | 90 µM | > 90 µM | > 88 µM | > 100 µM | > 100 µM | > 100 µM | > 90 µM | 46 µM | 88 µM | > 90 µM
N#CCn1c(=O)c(-c2ccccc2)nc2c(Cl)c3ncccc3cc21 | > 90 µM | > 100 µM | > 90 µM | > 100 µM | 90 µM | > 90 µM | > 100 µM | > 100 µM | > 90 µM | > 100 µM | > 90 µM | > 100 µM | > 100 µM | > 90 µM
CCn1c(=O)c(-c2ccccc2)nc2c(Cl)c3ncccc3cc21 | > 60 µM | > 100 µM | > 60 µM | > 100 µM | 60 µM | > 60 µM | > 100 µM | > 100 µM | > 60 µM | > 100 µM | > 60 µM | > 100 µM | > 100 µM | > 60 µM
COc1nc2cc3cccnc3c(Cl)c2nc1-c1ccccc1 | 73 µM | > 100 µM | > 100 µM | > 100 µM | > 100 µM | 9 µM | > 100 µM | 21 µM | > 100 µM | > 100 µM | > 100 µM | 4 µM | > 100 µM | > 100 µM
O=c1c(Cc2ccccc2)nc2cc3cccnc3c(Cl)c2n1C1CCCCC1 | > 20 µM | > 100 µM | > 20 µM | 20 µM | 20 µM | > 20 µM | > 34 µM | > 20 µM | > 20 µM | > 20 µM | > 20 µM | 5 µM | 34 µM | > 20 µM
O=c1c(-c2ccccc2)nc2cc3cccnc3c(Cl)c2n1CC1CCCCC1 | > 20 µM | 50 µM | > 20 µM | 15 µM | 20 µM | > 20 µM | > 23 µM | > 15 µM | > 20 µM | > 15 µM | > 20 µM | 4 µM | 23 µM | > 20 µM
O=c1c(-c2ccccc2)nc2c(Cl)c3ncccc3cc2n1Cc1ccc([N+](=O)[O-])cc1 | > 100 µM | > 100 µM | > 100 µM | > 100 µM | > 100 µM | > 100 µM | > 100 µM | > 100 µM | > 100 µM | > 100 µM | > 100 µM | > 100 µM | > 100 µM | > 100 µM
O=c1c(-c2cccs2)nc2cc3cccnc3c(Cl)c2n1C1CCCCC1 | > 100 µM | > 100 µM | > 100 µM | > 100 µM | > 100 µM | > 100 µM | > 100 µM | > 100 µM | > 100 µM | > 100 µM | > 100 µM | 15 µM | > 100 µM | > 100 µM
